Reference: ChEMBL document CHEMBL1136726, “Synthesis and characterization of iodine-123 labeled 2beta-carbomethoxy-3beta-(4'-((Z)-2-iodoethenyl)phenyl)nortropane. A ligand for in vivo imaging of serotonin transporters by single-photon-emission tomography” (J Med Chem, 2003)

Tests used:
Rattus norvegicus [1] = experiment: Ratio of distribution of radioactivity in rat brain region hypothalamus and cerebellum 60 min after intravenous administration of iodine labeled compound in presence of RTI-113 blocker in study 1; assay type: ADME, organism-based; conditions: in vivo, 1 h
Rattus norvegicus [2] = experiment: Ratio of distribution of radioactivity in rat brain region hypothalamus and cerebellum 60 min after intravenous administration of iodine labeled compound in presence of fluvoxamine blocker in study 1; assay type: ADME, organism-based; conditions: in vivo, 1 h
Rattus norvegicus [3] = experiment: Distribution of radioactivity in rat brain region prefrontal cortex 60 min after intravenous administration of iodine labeled compound in absence of blocker in study 2; assay type: ADME, organism-based; conditions: in vivo, 1 h
How it was run: (§1)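 Male Sprague–Dawley rats (250–300 g), ketamine-anesthetized. Blocker (2 mg/kg) or none was given iv 15 min before tail-vein radioligand (10 µCi in 0.2 mL 10% EtOH/saline). Rats were killed at 60 min with im pentobarbital. Brain regions were dissected, weighed and gamma-counted. % dose/g was taken from decay-corrected, background-subtracted counts versus the injected dose.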

Rattus norvegicus [4] = experiment: Distribution of radioactivity in rat heart 60 min after intravenous administration of iodine labeled compound; assay type: ADME, organism-based; conditions: in vivo, 1 h
How it was run: (§2)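 Tail-vein injection of [123I]ZIENT (10 μCi in 0.2 mL 10% EtOH/0.9% NaCl, then 0.4 mL saline flush) into ketamine-anaesthetised male Sprague–Dawley rats (225–300 g). Animals were killed by cardiac excision at set times. Organs were excised, rinsed, blotted, weighed and gamma-counted. % dose/g was calculated against diluted aliquots of injectate. Mean ± SE, n=4–5.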

Rattus norvegicus [5] = experiment: Ratio of distribution of radioactivity in rat brain striatum and cerebellum 60 min after intravenous administration of iodine labeled compound; assay type: ADME, organism-based; conditions: in vivo, 1 h
How it was run: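 Male Sprague–Dawley rats (225–300 g), ketamine anesthesia, injected via tail vein with [123I]ZIENT (10 μCi in 0.2 mL 10% EtOH/0.9% NaCl, 0.4 mL saline flush). Killed at 5, 30, 60 or 120 min. Striatum and cerebellum dissected, weighed, γ-counted. Decay-corrected %injected dose/g taken against diluted injectate. Ratio is striatum over cerebellum. Four or five rats per time point, mean ± standard error.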

Rattus norvegicus [6] = experiment: Distribution of radioactivity in rat brain prefrontal cortex 60 min after intravenous administration of iodine labeled compound; assay type: ADME, organism-based; conditions: in vivo, 1 h
How it was run: (§3)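 Male Sprague–Dawley rats (225–300 g) under ketamine received 10 µCi radioligand iv (tail vein) in 10% EtOH/saline. Hypothalamus, prefrontal cortex, striatum, pons and cerebellum were dissected, weighed and gamma-counted. % injected dose/g was taken from decay-corrected counts versus diluted dose. Mean ± SE and range, n=5 (5, 30 min) or 4 (60, 120 min).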

Rattus norvegicus [7] = experiment: Distribution of radioactivity in rat brain region frontal cortex 60 min after intravenous administration of iodine labeled compound in presence of fluvoxamine blocker in study 1; assay type: ADME, organism-based; conditions: in vivo, 1 h; how it was run: as §1
Rattus norvegicus [8] = experiment: Distribution of radioactivity in rat brain hypothalamus 5 min after intravenous administration of iodine labeled compound; assay type: ADME, organism-based; conditions: in vivo; how it was run: as §3
Rattus norvegicus [9] = experiment: Distribution of radioactivity in rat liver 30 min after intravenous administration of iodine labeled compound; assay type: ADME, organism-based; conditions: in vivo, 0.5 h; how it was run: as §2
Rattus norvegicus [10] = experiment: Distribution of radioactivity in rat thyroid 5 min after intravenous administration of iodine labeled compound; assay type: ADME, organism-based, Thyroid gland; conditions: in vivo; how it was run: as §2
Rattus norvegicus [11] = experiment: Distribution of radioactivity in rat brain striatum 30 min after intravenous administration of iodine labeled compound; assay type: ADME, organism-based; conditions: in vivo, 0.5 h
How it was run: (§4)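 Male Sprague–Dawley rats (225–300 g) under ketamine anaesthesia were given [123I]ZIENT (10 μCi) in 0.2 mL 10% EtOH/0.9% NaCl into the tail vein, with a saline flush. Hypothalamus, prefrontal cortex, striatum, pons and cerebellum were dissected and gamma-counted. % injected dose/g came from decay-corrected counts against the diluted injected dose, and region/cerebellum ratios were taken from these. Mean ± SE, n=4–5.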

Rattus norvegicus [12] = experiment: Distribution of radioactivity in rat brain 60 min after intravenous administration of iodine labeled compound; assay type: ADME, organism-based; conditions: in vivo, 1 h
Rattus norvegicus [13] = experiment: Distribution of radioactivity in rat blood 120 min after intravenous administration of iodine labeled compound; assay type: ADME, organism-based; conditions: in vivo, 2 h
How it was run: (§5)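 Male Sprague–Dawley rats (225–300 g) under ketamine received 10 µCi radioligand in 0.2 mL 10% EtOH/0.9% NaCl via tail vein, then a saline flush. Killed by cardiac excision at set times. Organs were excised, weighed and gamma-counted. % dose/g was taken against diluted injectate. Mean ± SE and range, n=4 (5 min) or 5 (30–120 min).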

Rattus norvegicus [14] = experiment: Distribution of radioactivity in rat brain region frontal cortex 60 min after intravenous administration of iodine labeled compound in presence of reboxetine blocker in study 2; assay type: ADME, organism-based; conditions: in vivo, 1 h; how it was run: as §1
Rattus norvegicus [15] = experiment: Distribution of radioactivity in rat brain region frontal cortex 60 min after intravenous administration of iodine labeled compound in presence of RTI-113 blocker in study 1; assay type: ADME, organism-based; conditions: in vivo, 1 h; how it was run: as §1
Rattus norvegicus [16] = experiment: Ratio of distribution of radioactivity in rat brain region hypothalamus and cerebellum 60 min after intravenous administration of iodine labeled compound in absence of blocker in study 1; assay type: ADME, organism-based; conditions: in vivo, 1 h
Rattus norvegicus [17] = experiment: Ratio of distribution of radioactivity in rat brain region prefrontal cortex and cerebellum 60 min after intravenous administration of iodine labeled compound in absence of blocker in study 1; assay type: ADME, organism-based; conditions: in vivo, 1 h
Rattus norvegicus [18] = experiment: Distribution of radioactivity in rat blood 60 min after intravenous administration of iodine labeled compound; assay type: ADME, organism-based; conditions: in vivo, 1 h; how it was run: as §5
Rattus norvegicus [19] = experiment: Distribution of radioactivity in rat brain region hypothalamus 60 min after intravenous administration of iodine labeled compound in absence of blocker in study 2; assay type: ADME, organism-based; conditions: in vivo, 1 h; how it was run: as §1
Rattus norvegicus [20] = experiment: Distribution of radioactivity in rat brain region cerebellum 60 min after intravenous administration of iodine labeled compound in presence of fluvoxamine blocker in study 1; assay type: ADME, organism-based; conditions: in vivo, 1 h; how it was run: as §1
Rattus norvegicus [21] = experiment: Distribution of radioactivity in rat kidney 5 min after intravenous administration of iodine labeled compound; assay type: ADME, organism-based; conditions: in vivo; how it was run: as §2
Rattus norvegicus [22] = experiment: Distribution of radioactivity in rat blood 5 min after intravenous administration of iodine labeled compound; assay type: ADME, organism-based; conditions: in vivo; how it was run: as §5
Rattus norvegicus [23] = experiment: Distribution of radioactivity in rat brain cerebellum 120 min after intravenous administration of iodine labeled compound; assay type: ADME, organism-based; conditions: in vivo, 2 h; how it was run: as §3
Rattus norvegicus [24] = experiment: Distribution of radioactivity in rat brain region hypothalamus 60 min after intravenous administration of iodine labeled compound in presence of RTI-113 blocker in study 1; assay type: ADME, organism-based; conditions: in vivo, 1 h; how it was run: as §1
Rattus norvegicus [25] = experiment: Distribution of radioactivity in rat liver 60 min after intravenous administration of iodine labeled compound; assay type: ADME, organism-based; conditions: in vivo, 1 h; how it was run: as §2
[26] = biological target: Sodium-dependent dopamine transporter (Homo sapiens, UniProt Q01959); experiment: In vitro competitive binding versus [N-methyl-3H]WIN-35428 in murine kidney cells transfected with cDNA for human dopamine transporter (DAT); assay type: cell-based
Rattus norvegicus [27] = experiment: Distribution of radioactivity in rat lung 60 min after intravenous administration of iodine labeled compound; assay type: ADME, organism-based; conditions: in vivo, 1 h; how it was run: as §2
Rattus norvegicus [28] = experiment: Distribution of radioactivity in rat muscle tissue 120 min after intravenous administration of iodine labeled compound; assay type: ADME, organism-based; conditions: in vivo, 2 h; how it was run: as §2
Rattus norvegicus [29] = experiment: Distribution of radioactivity in rat testis 120 min after intravenous administration of iodine labeled compound; assay type: ADME, organism-based; conditions: in vivo, 2 h; how it was run: as §2
Rattus norvegicus [30] = experiment: Distribution of radioactivity in rat brain region pons 60 min after intravenous administration of iodine labeled compound in presence of fluvoxamine blocker in study 1; assay type: ADME, organism-based; conditions: in vivo, 1 h; how it was run: as §1
Rattus norvegicus [31] = experiment: Distribution of radioactivity in rat brain striatum 5 min after intravenous administration of iodine labeled compound; assay type: ADME, organism-based; conditions: in vivo; how it was run: as §4
Rattus norvegicus [32] = experiment: Distribution of radioactivity in rat lung 120 min after intravenous administration of iodine labeled compound; assay type: ADME, organism-based; conditions: in vivo, 2 h; how it was run: as §2
Rattus norvegicus [33] = experiment: Distribution of radioactivity in rat brain region pons 60 min after intravenous administration of iodine labeled compound in presence of RTI-113 blocker in study 1; assay type: ADME, organism-based; conditions: in vivo, 1 h; how it was run: as §1

Sodium-dependent dopamine transporter, sequence (Q01959 whole entry): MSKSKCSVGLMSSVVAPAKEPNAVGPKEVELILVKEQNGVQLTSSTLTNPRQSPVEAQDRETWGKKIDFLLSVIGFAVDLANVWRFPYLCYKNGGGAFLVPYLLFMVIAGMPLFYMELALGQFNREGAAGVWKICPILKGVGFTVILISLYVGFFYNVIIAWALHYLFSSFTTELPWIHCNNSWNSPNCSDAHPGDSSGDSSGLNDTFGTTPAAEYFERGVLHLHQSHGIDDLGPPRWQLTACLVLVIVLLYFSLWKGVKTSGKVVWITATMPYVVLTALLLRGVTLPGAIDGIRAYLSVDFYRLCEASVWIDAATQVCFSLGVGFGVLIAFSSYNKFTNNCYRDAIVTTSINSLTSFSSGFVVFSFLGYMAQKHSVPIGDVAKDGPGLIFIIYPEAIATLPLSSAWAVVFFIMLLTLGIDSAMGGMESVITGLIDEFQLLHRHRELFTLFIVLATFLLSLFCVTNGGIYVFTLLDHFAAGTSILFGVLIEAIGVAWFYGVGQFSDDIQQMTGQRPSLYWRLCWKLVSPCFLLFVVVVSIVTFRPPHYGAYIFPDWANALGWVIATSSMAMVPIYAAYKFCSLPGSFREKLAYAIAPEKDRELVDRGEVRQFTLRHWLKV

Structure (SMILES): COC(=O)[C@@H]1C2CCC(C[C@@H]1c1ccc(/C=C\I)cc1)N2 (stereo partly drawn)
- Distribution (dose/g) (Rattus norvegicus [1]): 3.2%
- Distribution (dose/g) (Rattus norvegicus [2]): 1.82%
- Distribution (dose/g) (Rattus norvegicus [3]): 0.74%
- Distribution (dose/g) (Rattus norvegicus [4]): 0.29%
- Distribution (dose/g) (Rattus norvegicus [5]): 2.72%
- Distribution (dose/g) (Rattus norvegicus [6]): 0.82%
- Distribution (dose/g) (Rattus norvegicus [7]): 0.27%
- Distribution (dose/g) (Rattus norvegicus [8]): 0.58%
- Distribution (dose/g) (Rattus norvegicus [9]): 0.31%
- Distribution (dose/g) (Rattus norvegicus [10]): 0.17%
- Distribution (dose/g) (Rattus norvegicus [11]): 0.72%
- Distribution (dose/g) (Rattus norvegicus [12]): 0.62%
- Distribution (dose/g) (Rattus norvegicus [13]): 0.31%
- Distribution (dose/g) (Rattus norvegicus [14]): 0.63%
- Distribution (dose/g) (Rattus norvegicus [15]): 0.66%
- Distribution (dose/g) (Rattus norvegicus [16]): 3.83%
- Distribution (dose/g) (Rattus norvegicus [17]): 3.88%
- Distribution (dose/g) (Rattus norvegicus [18]): 0.37%
- Distribution (dose/g) (Rattus norvegicus [19]): 0.75%
- Distribution (dose/g) (Rattus norvegicus [20]): 0.17%
- Distribution (dose/g) (Rattus norvegicus [21]): 1.13%
- Distribution (dose/g) (Rattus norvegicus [22]): 0.44%
- Distribution (dose/g) (Rattus norvegicus [23]): 0.12%
- Distribution (dose/g) (Rattus norvegicus [24]): 0.8%
- Distribution (dose/g) (Rattus norvegicus [25]): 0.22%
- Ki [26]: 3.47 nM
- Distribution (dose/g) (Rattus norvegicus [27]): 1.41%
- Distribution (dose/g) (Rattus norvegicus [28]): 0.17%
- Distribution (dose/g) (Rattus norvegicus [29]): 0.31%
- Distribution (dose/g) (Rattus norvegicus [30]): 0.25%
- Distribution (dose/g) (Rattus norvegicus [31]): 0.64%
- Distribution (dose/g) (Rattus norvegicus [32]): 0.76%
- Distribution (dose/g) (Rattus norvegicus [33]): 0.56%
